Measurements: paper PMC5817915 (European journal of medicinal chemistry, 2017)
Where a name gives a salt, the structure may show the parent alone.

Tests used:
PTPRZ1 = PTPRZ1 (Homo sapiens, UniProt P23471); assay: In vitro dephosphorylation assay, phosphate sensor reagent, p-NPP substrate; assay type: biochemical; conditions: for inhibition at 1 µM: read-out: inhibition of the phosphatase activity of PTPRZ1
Method in brief: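 Single-concentration screen: human recombinant PTPRZ1 (0.1 μM) incubated with test compound at 1.0 μM and p-NPP substrate. Phosphate release was detected with a phosphate sensor reagent by fluorescence (excitation 430 nm, emission 450 nm) and expressed as percent inhibition of phosphatase activity.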

ALK (Tyr1278) = assay: Western blot of ALK phosphorylation in SH-SY5Y cells; assay type: cell-based, human; conditions: SH-SY5Y cells, 1.0, 5.0 and 10.0 μM, 20 minutes
Method in brief: (§1)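 Human SH-SY5Y cells, grown in EMEM/F12 (1:1) with 10% FBS at 37 °C and 5% CO2, were switched to serum-free medium just before treatment. They were then exposed to test compound (1.0, 5.0, 10.0 μM) or DMSO vehicle for 20 min and lysed in Tris-HCl pH 7.5/Triton buffer with phosphatase and protease inhibitors. Lysate (20 μg protein) was run on SDS-PAGE and blotted to PVDF. Blots were probed for phospho-TrkA (Y490) or phospho-ALK (Y1278), reprobed for total TrkA or ALK, and detected by ECL. Densitometry data are mean ± S.E.M., analysed by one-way ANOVA with Tukey post-hoc.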

PTP1B = target: T1, PTP1B (Homo sapiens, UniProt P18031); assay: In vitro dephosphorylation assay, phosphate sensor reagent, p-NPP substrate; assay type: biochemical; conditions: from IC50 values of Table 2
T1 sequence (P18031 1-435): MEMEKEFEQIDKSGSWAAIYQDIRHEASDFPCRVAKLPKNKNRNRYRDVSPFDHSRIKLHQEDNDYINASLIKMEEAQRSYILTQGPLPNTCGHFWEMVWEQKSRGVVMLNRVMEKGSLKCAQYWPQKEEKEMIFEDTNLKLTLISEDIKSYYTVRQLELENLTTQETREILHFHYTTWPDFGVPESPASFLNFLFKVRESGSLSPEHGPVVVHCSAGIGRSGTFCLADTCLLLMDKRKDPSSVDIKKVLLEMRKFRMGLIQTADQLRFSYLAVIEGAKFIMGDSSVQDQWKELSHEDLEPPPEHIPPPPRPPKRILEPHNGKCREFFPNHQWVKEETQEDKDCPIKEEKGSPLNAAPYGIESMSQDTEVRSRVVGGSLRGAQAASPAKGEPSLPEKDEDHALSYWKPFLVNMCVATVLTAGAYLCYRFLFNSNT
Method in brief: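 Human recombinant PTPRZ1 and PTP1B, each at 0.1 μM, tested against test compound at 0.001–100 μM with p-NPP as substrate. Released inorganic phosphate was detected with a phosphate sensor reagent as a fluorescence increase (excitation 430 nm, emission 450 nm). IC50 values were calculated for each enzyme, and selectivity was judged by comparing the PTPRZ1 and PTP1B IC50s.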

PC12 cells = assay: Amphetamine-induced toxicity, cell viability by MTT; assay type: cell-based, Rat; conditions: amphetamine 1 mM, compound 1.0 μM, 24 hours
Method in brief: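 Rat PC12 cells grown in RPMI-1640 with 10% FBS, seeded at 10^4 cells/well, then co-incubated with amphetamine (1.0 mM) and test compound (1.0 μM). For MTT, cells were PBS-washed and given fresh medium with MTT (5 mg/mL stock) for 4 h. Formazan was dissolved in DMSO with 10 min shaking at RT, and absorbance read at 570 nm. Data are mean ± S.E.M., analysed by one-way ANOVA with Tukey post-hoc.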

TrkA (Tyr490) = assay: Western blot of TrkA phosphorylation in SH-SY5Y cells; assay type: cell-based, human; conditions: SH-SY5Y cells, 1.0, 5.0 and 10.0 μM, 20 minutes
Method in brief: as §1

HeLa cells = assay: Total tyrosine phosphorylation ELISA; assay type: cell-based; conditions: at any of 0.1, 1.0 and 10.0 μM
Method in brief: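 HeLa cells in RPMI-1640 with 10% FBS were seeded at 2 × 10^4 cells/well in triplicate and serum-starved 24 h. They were then treated 10 min with test compound at 0.1, 1.0 or 10.0 μM, with 0.25% DMSO as vehicle control and EGF (50 ng/mL, 10 min) as positive control. Total phosphotyrosine was measured with a tyrosine phosphorylation ELISA kit and compared with vehicle.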

[1] = In vivo permeability study, GC-MS detection in plasma and brain; conditions: mice, 1h post-gavage, 60 mg/kg
Method in brief: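 Mice were dosed by oral gavage at 60 mg/kg and killed 1 h later; brain and plasma were collected. Brain (50–100 mg) was bead-homogenised in ethyl acetate, then the supernatant was dried and taken up in heptane. Plasma (100 μL) was precipitated with 3 volumes of cold methanol at -2 °C for 20 min, dried and reconstituted in heptane. Samples were analysed by GC-MS (EI 70 eV), quantifying the extracted ion at m/z 191.0137 (LOQ ~70 ng/mL).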

alcohol-induced reward = conditions: mice; cited from earlier work

PTPRZ1, sequence (P23471 25-2315): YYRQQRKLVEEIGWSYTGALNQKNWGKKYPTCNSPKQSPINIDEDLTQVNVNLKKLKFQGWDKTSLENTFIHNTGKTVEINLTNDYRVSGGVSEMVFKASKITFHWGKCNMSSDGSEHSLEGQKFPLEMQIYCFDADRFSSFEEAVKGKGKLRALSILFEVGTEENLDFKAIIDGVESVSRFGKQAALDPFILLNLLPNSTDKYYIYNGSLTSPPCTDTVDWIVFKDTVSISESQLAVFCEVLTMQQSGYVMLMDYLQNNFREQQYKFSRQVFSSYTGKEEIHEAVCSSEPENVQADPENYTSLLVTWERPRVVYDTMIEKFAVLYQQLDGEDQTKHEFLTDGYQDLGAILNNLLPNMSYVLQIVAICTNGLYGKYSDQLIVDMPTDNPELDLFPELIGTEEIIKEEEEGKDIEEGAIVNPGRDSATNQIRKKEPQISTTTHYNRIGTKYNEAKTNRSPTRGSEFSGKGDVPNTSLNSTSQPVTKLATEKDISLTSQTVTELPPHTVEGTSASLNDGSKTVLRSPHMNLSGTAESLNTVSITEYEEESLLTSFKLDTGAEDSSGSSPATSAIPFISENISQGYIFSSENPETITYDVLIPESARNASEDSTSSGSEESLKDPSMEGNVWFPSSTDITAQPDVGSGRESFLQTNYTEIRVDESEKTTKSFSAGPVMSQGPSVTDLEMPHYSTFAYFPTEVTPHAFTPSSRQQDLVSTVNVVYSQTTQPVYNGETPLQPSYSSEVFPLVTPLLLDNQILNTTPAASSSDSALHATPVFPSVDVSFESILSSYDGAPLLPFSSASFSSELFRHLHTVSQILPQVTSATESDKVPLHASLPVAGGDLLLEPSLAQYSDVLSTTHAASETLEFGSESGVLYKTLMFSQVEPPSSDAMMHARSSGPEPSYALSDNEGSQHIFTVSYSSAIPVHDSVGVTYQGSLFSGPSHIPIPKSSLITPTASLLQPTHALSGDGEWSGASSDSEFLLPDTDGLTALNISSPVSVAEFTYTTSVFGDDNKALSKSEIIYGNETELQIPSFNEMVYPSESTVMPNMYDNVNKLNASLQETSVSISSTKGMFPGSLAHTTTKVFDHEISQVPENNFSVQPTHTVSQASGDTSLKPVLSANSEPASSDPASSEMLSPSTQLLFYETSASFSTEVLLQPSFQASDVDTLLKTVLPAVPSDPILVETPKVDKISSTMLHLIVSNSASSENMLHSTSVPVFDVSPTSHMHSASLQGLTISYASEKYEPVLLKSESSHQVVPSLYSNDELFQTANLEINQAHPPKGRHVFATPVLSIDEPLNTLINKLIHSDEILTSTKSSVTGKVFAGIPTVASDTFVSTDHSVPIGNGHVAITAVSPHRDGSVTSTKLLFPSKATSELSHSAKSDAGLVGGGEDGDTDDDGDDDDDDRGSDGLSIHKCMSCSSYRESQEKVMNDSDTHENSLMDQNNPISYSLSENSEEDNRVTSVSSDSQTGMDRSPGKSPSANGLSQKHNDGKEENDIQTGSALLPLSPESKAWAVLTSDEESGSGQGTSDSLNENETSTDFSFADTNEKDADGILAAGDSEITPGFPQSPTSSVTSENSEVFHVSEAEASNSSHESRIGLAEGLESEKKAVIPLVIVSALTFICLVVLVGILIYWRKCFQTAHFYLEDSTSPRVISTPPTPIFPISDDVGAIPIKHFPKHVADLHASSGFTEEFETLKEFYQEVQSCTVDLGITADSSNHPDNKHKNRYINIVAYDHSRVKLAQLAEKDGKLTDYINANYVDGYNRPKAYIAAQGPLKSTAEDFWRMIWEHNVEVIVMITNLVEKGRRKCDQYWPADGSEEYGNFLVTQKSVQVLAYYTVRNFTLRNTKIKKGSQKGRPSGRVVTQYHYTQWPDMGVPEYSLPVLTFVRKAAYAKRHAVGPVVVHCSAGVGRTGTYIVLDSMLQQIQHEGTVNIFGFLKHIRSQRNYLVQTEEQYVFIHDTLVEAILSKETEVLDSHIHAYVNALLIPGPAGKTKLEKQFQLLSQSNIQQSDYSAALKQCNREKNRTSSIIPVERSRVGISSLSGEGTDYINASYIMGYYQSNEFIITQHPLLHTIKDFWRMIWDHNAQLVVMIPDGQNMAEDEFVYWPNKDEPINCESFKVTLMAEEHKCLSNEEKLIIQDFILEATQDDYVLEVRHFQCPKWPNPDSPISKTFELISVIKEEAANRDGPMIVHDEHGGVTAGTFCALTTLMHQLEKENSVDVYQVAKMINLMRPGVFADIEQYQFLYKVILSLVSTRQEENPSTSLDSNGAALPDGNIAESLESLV

inhibition at 1 µM (PTPRZ1)	selectivity PTPRZ1 versus PTP1B (PTP1B)	SMILES	increase of Phospho-Tyr levels (HeLa cells)	further results
≥ 10%	strongly and selectively inhibit PTPRZ1	FC(F)(F)Sc1ccc(CNCc2ccc(SC(F)(F)F)cc2)cc1 [12b, Bis(4-((trifluoromethyl)thio)benzyl)amine hydrochloride]		increase in phosphorylation of ALK 140 kDa isoform (ALK (Tyr1278)): 2 fold; effect on amphetamine-induced loss of PC12 cell viability (PC12 cells): the same trend was observed; increase of tyrosine phosphorylation of TrkA (TrkA (Tyr490)): 2–3 fold
≥ 10%	strongly and selectively inhibit PTPRZ1	FC(F)(F)Sc1ccc(COc2ccc(SC(F)(F)F)cc2)cc1 [10a, (Trifluoromethyl)(4-((4-((trifluoromethyl)thio)benzyl)oxy)phenyl)sulfane]	≥ 10%	effect on amphetamine-induced loss of PC12 cell viability (PC12 cells): significantly prevented amphetamine-induced loss of PC12 cell viability; increase of tyrosine phosphorylation of TrkA (TrkA (Tyr490)): 2–3 fold; ability to cross the BBB [1]: can cross the BBB; effect on alcohol-induced reward (alcohol-induced reward): completely blocked alcohol-induced reward in mice
≥ 10%		FC(F)(F)Sc1ccc(NCc2ccccc2)cc1 [12d, N-benzyl-4-((trifluoromethyl)thio)aniline]	≥ 10%	
	remarkable selectivity against PTP1B	O=C(Cc1ccc(SC(F)(F)F)cc1)NCc1ccc(SC(F)(F)F)cc1 [4c, N-(4-((Trifluoromethyl)thio)benzyl)-2-(4-((trifluoromethyl)thio)phenyl)acetamide]		

Second part, the compound before the results:

SMILES	inhibition at 1 µM (PTPRZ1)	selectivity PTPRZ1 versus PTP1B (PTP1B)	increase of Phospho-Tyr levels (HeLa cells)	further results
O=C(Cc1ccc(S(=O)(=O)C(F)(F)F)cc1)Nc1ccc(S(=O)(=O)C(F)(F)F)cc1 [5b, N,2-bis(4-((trifluoromethyl)sulfonyl)phenyl)acetamide]	≥ 10%			
O=S(=O)(c1ccc(COc2ccc(S(=O)(=O)C(F)(F)F)cc2)cc1)C(F)(F)F [compound 1, 1-((Trifluoromethyl)sulfonyl)-4-((4-((trifluoromethyl)sulfonyl)benzyl)oxy)benzene, reference compound]				PTPRZ1 phosphatase activity inhibition (PTPRZ1): failed to inhibit PTPRZ1 phosphatase activity
FC(F)(F)Sc1ccc(CN(Cc2ccc(SC(F)(F)F)cc2)Cc2ccc(SC(F)(F)F)cc2)cc1 [compound 13, tris(4-((trifluoromethyl)thio)benzyl)amine]			≥ 10%	
